Data from ChEMBL document CHEMBL4673343, “Lythrum salicaria Ellagitannins Stimulate IPEC-J2 Cells Monolayer Formation and Inhibit Enteropathogenic Escherichia coli Growth and Adhesion” (J Nat Prod, 2020).
Activity calls are given as the source filed them.

Columns and labels:
[1] = test system: Escherichia coli; experiment: Growth inhibition of Escherichia coli 0147:K89:K88 at 20 to 500 uM measured every 5 mins for 24 hrs by turbidometric analysis; format: functional, organism-based; conditions: dose 20-500 µM, time hrs <=24
Summary of the method: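 Compound stocks were made in DMSO and filtered. The turbidimetric assay used double-strength BHI, 20–500 μM, E. coli at final 10^4 CFU/mL, and sealed anaerobic plates at 37 °C. OD690 was read every 5 min over 24 h.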

[2] = test system: Escherichia coli; experiment: Growth inhibition of Escherichia coli DSM 2840 at 20 to 500 uM measured every 5 mins for 24 hrs by turbidometric analysis; format: functional, organism-based; conditions: dose 20-500 µM, time hrs <=24
Summary of the method: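 Strains were revived from cryostocks and passaged twice daily in BHI with shaking at 37 °C over 2 days. Double-strength BHI plus diluted test stock (compounds in DMSO, 0.22 μm filtered), inoculum at final 10^4 CFU/mL, film-sealed for anaerobic conditions, 37 °C in plate reader. OD690 was read every 5 min for 24 h; lag time came from the lag-exponential method. Three independent experiments were run, each in triplicate.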

[3] = test system: IPEC-J2; experiment: Induction of porcine IPEC-J2 cells monolayer development assessed as increase in transepithelial electrical resistance at 50 uM after 6 days by voltammetric method; format: functional, cell-based; conditions: Sus scrofa domesticus, time 6.0 day

O=c1oc2cc(O)ccc2c2cc(O)c(O)cc12
inactive: growth inhibition (GI) [1] | growth inhibition (GI) [2] | Activity [3]
